pIC50: −log10 of the molar value. The source made the active and inactive calls. The calls are words filed in the database; no cut-off is given here.

In one assay the target is T1, Cytosolic phospholipase A2 (Homo sapiens) (UniProt P47712).
T1 sequence (whole entry): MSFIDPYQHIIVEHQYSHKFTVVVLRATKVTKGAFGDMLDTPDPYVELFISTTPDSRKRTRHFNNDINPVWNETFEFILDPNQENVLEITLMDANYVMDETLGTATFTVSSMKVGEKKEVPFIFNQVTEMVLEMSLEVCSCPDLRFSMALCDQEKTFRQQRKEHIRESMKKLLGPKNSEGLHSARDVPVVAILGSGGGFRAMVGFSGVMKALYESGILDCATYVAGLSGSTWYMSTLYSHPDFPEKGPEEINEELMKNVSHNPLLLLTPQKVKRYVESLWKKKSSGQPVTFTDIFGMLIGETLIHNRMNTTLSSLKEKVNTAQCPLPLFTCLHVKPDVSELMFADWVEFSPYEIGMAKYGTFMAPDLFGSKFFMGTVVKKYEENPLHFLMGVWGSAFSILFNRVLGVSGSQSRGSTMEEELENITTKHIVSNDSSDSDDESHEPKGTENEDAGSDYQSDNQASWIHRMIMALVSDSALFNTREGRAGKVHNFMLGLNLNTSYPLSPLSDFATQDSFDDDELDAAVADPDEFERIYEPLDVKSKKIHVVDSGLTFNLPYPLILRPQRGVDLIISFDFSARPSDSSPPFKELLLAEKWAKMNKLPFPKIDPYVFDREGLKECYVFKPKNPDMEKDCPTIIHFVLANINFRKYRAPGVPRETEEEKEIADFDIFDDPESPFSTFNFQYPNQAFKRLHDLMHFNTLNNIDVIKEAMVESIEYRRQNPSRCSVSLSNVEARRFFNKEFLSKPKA
The assay is described as follows: Inhibition of human platelet cPLA2-alpha assessed as arachidonic acid release at 10 uM by vesicle assay. In outline:
(§1)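 cPLA2α isolated from human platelets. Highest test concentration 10 µM, kept low to limit inhibitor mole fraction in the interface. Incubated 60 min. Released arachidonic acid is cleaned up by solid-phase extraction, then quantified by reversed-phase HPLC with UV detection at 200 nm.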
In the case of `CCCCCCCCc1ccc(OCC(=O)Cn2ccc3cc(-c4nc(Cc5ccccc5)no4)ccc32)cc1`, the outcome was inactive.
For orientation: inhibition means the drop in the measured response relative to a control, in per cent. In the case of `CCCCCCCCc1ccc(OCC(=O)Cn2ccc3cc(/C=C4\SC(=O)NC4=O)ccc32)cc1`, the inhibition came out at 29%.
`CCCCCCCCc1ccc(OCC(=O)Cn2ccc3cc(-c4nc(CC)no4)ccc32)cc1`: the outcome was inactive.

Another assay has as its target T2, Cytosolic phospholipase A2 (Homo sapiens, UniProt P47712).
T2 sequence (P47712 whole entry): T1 sequence (whole entry)
In words: Inhibition of human platelet cPLA2-alpha assessed as arachidonic acid release by vesicle assay. A digest of the protocol:
as §1
One may read the pIC50 as the negative decadic logarithm of the IC50, by convention in mol/L. `CCCCCCCCc1ccc(OCC(=O)Cn2ccc3cc(S(=O)(=O)N(C)C)ccc32)cc1`: the pIC50 was 6.30.
Consider `CCCCCCCCc1ccc(OCC(=O)Cn2ccc3cc(C(=O)N(C)C)ccc32)cc1`, for which the negative logarithm of the IC50 (pIC50) was 6.08.
For the compound `CCCCCCCCc1ccc(OCC(=O)Cn2ccc3cc(C(=O)N4CCOCC4)ccc32)cc1`, the pIC50 is 6.30.
For `CCCCCCCCc1ccc(OCC(=O)Cn2ccc3cc(C(=O)NC)ccc32)cc1`, the pIC50 is 6.43.
Take `CCCCCCCCc1ccc(OCC(=O)Cn2ccc3cc(-c4noc(=O)[nH]4)ccc32)cc1`: the pIC50 was 5.46.
With `CCCCC/C=C\C/C=C\C/C=C\C/C=C\CCCC(=O)C(F)(F)F` [ARACHIDONYL TRIFLUOROMETHYLKETONE], the negative-log IC50 (pIC50) was 5.64.
Take `CCCCCCCCc1ccc(OCC(=O)Cn2cc(C(=O)OC)c3cc(C(=O)O)ccc32)cc1`: the negative-log IC50 (pIC50) was 8.30.
With `CCCCCCCCc1ccc(OCC(=O)Cn2ccc3cc(-c4nnn[nH]4)ccc32)cc1`, the negative-log IC50 (pIC50) is 5.96.
The same measure, in the same setting: as for `CCCCCCCCc1ccc(OCC(=O)Cn2ccc3cc(S(=O)(=O)NC)ccc32)cc1`, the figure is 6.51; as for `CCCCCCCCc1ccc(OCC(=O)Cn2ccc3cc(S(N)(=O)=O)ccc32)cc1`, 6.41.
